Assay results as given in ChEMBL document CHEMBL3120161, “Antimycobacterial activity of nitrogen heterocycles derivatives: bipyridine derivatives. Part III” (Eur J Med Chem, 2014).
In brackets after ≈: the same amount, converted by molar mass. Activity calls are given as the source filed them. The rule behind the calls is not given here.

Key:
[1] = Cytotoxicity against mouse J774A1 cells assessed as cell viability at 75 ug/ml after 7 days by MTT assay relative to control; assay type: cell-based, J774.A1; settings: read-out: Activity
Summary of the method: (§1)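 Uninfected murine J774 macrophages grown in RPMI 1640 with L-glutamine and FBS at 37 °C, 5% CO2. Cells seeded at 2.0 × 10^5 per well in 10% FBS, then switched to 1% FBS overnight. Run in parallel with the 7-day infection assay. […] Read out by MTT as percent viability.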

[2] = Cytotoxicity against mouse J774A1 cells assessed as cell viability at 7.5 ug/ml after 7 days by MTT assay relative to control; assay type: cell-based, J774.A1; settings: read-out: Activity; summary of the method: as §1
[3] = Cytotoxicity against mouse J774A1 cells assessed as cell viability at 0.75 ug/ml after 7 days by MTT assay relative to control; assay type: cell-based, J774.A1; settings: read-out: Activity; summary of the method: as §1
[4] = test system: Mycobacterium tuberculosis; test: Antimycobacterial activity against Mycobacterium tuberculosis H37Rv SRI 1345 infected in mouse J774A1 cells assessed as reduction in bacterial growth at 75 ug/ml after 7 days relative to control; assay type: functional, J774.A1
Summary of the method: (§2)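 Murine J774 macrophages in RPMI 1640 with L-glutamine and FBS, seeded at 2.0 × 10^5 per well in 10% FBS, then switched to 1% FBS. Infected 4 h with H37Rv at MOI 5; unphagocytosed bacteria washed off. Compound added at three concentrations (0.75, 7.5, 75 µg/mL) for 7 days. At 0 and 7 days cells lysed with SDS, DNase-treated and plated on 7H10 for CFU; log reduction reported.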

[5] = test system: Mycobacterium tuberculosis; test: Antimycobacterial activity against Mycobacterium tuberculosis H37Rv SRI 1345 infected in mouse J774A1 cells assessed as reduction in bacterial growth at 7.5 ug/ml after 7 days relative to control; assay type: functional, J774.A1; summary of the method: as §2
[6] = test system: Mycobacterium tuberculosis; test: Antimycobacterial activity against Mycobacterium tuberculosis H37Rv SRI 1345 incubated for 7 days under anaerobic condition measured after 7 days of recovery under gaseous condition by low oxygen recovery assay; assay type: functional
[7] = test system: Mycobacterium tuberculosis; test: […] activity against Mycobacterium tuberculosis H37Rv SRI 1345 after 16 to 21 days; assay type: functional
Summary of the method: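 MBC, done after MIC testing in H37Rv SRI 1345: diluted aliquots from wells without macroscopic growth are plated on Middlebrook 7H10 agar and incubated 16–21 days at 37 °C. CFUs are counted. MBC is the lowest concentration giving 99.9% kill; rejection value is ≥40 colonies.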

[8] = test system: Mycobacterium tuberculosis; test: Antimycobacterial activity against Mycobacterium tuberculosis H37Rv SRI 1345 at MIC after 7 days by broth microdilution assay relative to control; assay type: functional
[9] = test system: Mycobacterium tuberculosis; test: Antimycobacterial activity against Mycobacterium tuberculosis H37Rv SRI 1345 after 7 days by broth microdilution assay; assay type: functional; settings: H37Rv SRI 1345, 168 h
[10] = test system: Mycobacterium tuberculosis; test: Antimycobacterial activity against Mycobacterium tuberculosis H37Rv ATCC 27294 after 7 days by broth microdilution assay; assay type: functional; settings: H37Rv ATCC 27294, 168 h
Summary of the method: (§3)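 Cycle 1 HTS MABA: M. tuberculosis H37Rv ATCC 27294 in 7H12 broth, 384-well, final 1% DMSO. Ten twofold dilutions, typically 100 to 0.195 µg/mL. Amikacin controls at 0.17 and 3.20 µM; the high level serves as background for percent inhibition. 7 days at 37 °C, ~95% humidity. Fluorescence read at 535 nm excitation / 590 nm emission.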

[11] = test system: Mycobacterium tuberculosis; test: Antimycobacterial activity against Mycobacterium tuberculosis H37Rv SRI 1345 infected in mouse J774A1 cells assessed as reduction in bacterial growth at 0.75 ug/ml after 7 days relative to control; assay type: functional, J774.A1; summary of the method: as §2
[12] = test system: Mycobacterium tuberculosis; test: Antimycobacterial activity against Mycobacterium tuberculosis H37Rv ATCC 27294 after 7 days by microplate Alamar blue assay; assay type: functional, organism-based; settings: H37Rv ATCC 27294, 168 h; summary of the method: as §3
[13] = test system: Mycobacterium tuberculosis; test: Antimycobacterial activity against Mycobacterium tuberculosis H37Rv ATCC 27294 at 0.31 ug/ml after 7 days by microplate Alamar blue assay relative to control; assay type: functional; settings: H37Rv ATCC 27294, 168 h; summary of the method: as §3
[14] = test system: Mycobacterium tuberculosis; test: Antimycobacterial activity against Mycobacterium tuberculosis H37Rv ATCC 27294 at 0.79 ug/ml after 7 days by microplate Alamar blue assay relative to control; assay type: functional; settings: H37Rv ATCC 27294, 168 h; summary of the method: as §3
[15] = test system: Mycobacterium tuberculosis; test: Antimycobacterial activity against Mycobacterium tuberculosis H37Rv ATCC 27294 at 3.13 ug/ml after 7 days by microplate Alamar blue assay relative to control; assay type: functional; settings: H37Rv ATCC 27294, 168 h; summary of the method: as §3
[16] = test system: Mycobacterium tuberculosis; test: Antimycobacterial activity against Mycobacterium tuberculosis H37Rv ATCC 27294 at 6.25 ug/ml after 7 days by microplate Alamar blue assay relative to control; assay type: functional; settings: H37Rv ATCC 27294, 168 h; summary of the method: as §3
[17] = test system: Mycobacterium tuberculosis; test: Antimycobacterial activity against Mycobacterium tuberculosis H37Rv ATCC 27294 at 12.5 to 100 ug/ml after 7 days by microplate Alamar blue assay relative to control; assay type: functional; summary of the method: as §3
[18] = test system: Mycobacterium tuberculosis; test: Antimycobacterial activity against Mycobacterium tuberculosis H37Rv ATCC 27294 at 12.5 ug/ml after 7 days by microplate Alamar blue assay relative to control; assay type: functional; settings: H37Rv ATCC 27294, 168 h; summary of the method: as §3
[19] = test system: Mycobacterium tuberculosis; test: Antimycobacterial activity against Mycobacterium tuberculosis H37Rv ATCC 27294 at 25 ug/ml after 7 days by microplate Alamar blue assay relative to control; assay type: functional; settings: H37Rv ATCC 27294, 168 h; summary of the method: as §3
[20] = test system: Mycobacterium tuberculosis; test: Antimycobacterial activity against Mycobacterium tuberculosis H37Rv ATCC 27294 at 50 ug/ml after 7 days by microplate Alamar blue assay relative to control; assay type: functional; settings: H37Rv ATCC 27294, 168 h; summary of the method: as §3
[21] = test system: Mycobacterium tuberculosis; test: Antimycobacterial activity against Mycobacterium tuberculosis H37Rv ATCC 27294 at 100 ug/ml after 7 days by microplate Alamar blue assay relative to control; assay type: functional; settings: H37Rv ATCC 27294, 168 h; summary of the method: as §3
[22] = test system: Mycobacterium tuberculosis; test: Antimycobacterial activity against Mycobacterium tuberculosis H37Rv ATCC 27294 at 1.56 ug/ml after 7 days by microplate Alamar blue assay relative to control; assay type: functional; settings: H37Rv ATCC 27294, 168 h; summary of the method: as §3
[23] = test system: Mycobacterium tuberculosis; test: Antimycobacterial activity against Mycobacterium tuberculosis H37Rv ATCC 27294 at 6.5 ug/ml after 7 days by microplate Alamar blue assay relative to control; assay type: functional; settings: H37Rv ATCC 27294, 168 h; summary of the method: as §3

CCOC(=O)c1cc(C(=O)c2ccccc2)n2ccc(-c3cc[n+](CC(=O)c4ccc(OC)cc4)cc3)cc12.[Br-]
viability at 168 h, 75 ug/ml [1]: < 10% | viability at 168 h, 7.5 ug/ml [2]: 71% | viability at 168 h, 0.75 ug/ml [3]: 86% | fold change (FC) [4]: 3.11 | fold change (FC) [5]: 2.65 | INH [6]: 1.17 µg/mL | Activity [7]: inactive | inhibition (INH) [8]: 51% | MIC [9]: 2.34 µg/mL | MIC90 [10]: 12.5 µM | fold change (FC) [11]: 1.19 | IC50 [12]: 3.88 µg/mL | IC90 [12]: 13.1 µg/mL | MIC90 [13]: 12.5 µM | inhibition at 0.79 µg/mL [14]: 9.9% | inhibition at 3.13 µg/mL [15]: 38.6% | inhibition at 6.25 µg/mL [16]: 65.1% | inhibition (INH) [17]: 98.5%

CCOC(=O)c1cc(C#N)n2ccc(-c3ccncc3)cc12
MIC90 [10]: > 100 µM | IC50 [12]: 33.4 µg/mL (≈ 114 µM) | IC90 [12]: 59.5 µg/mL (≈ 204 µM) | inhibition at 12.5 µg/mL [18]: 15.3% | inhibition at 25 µg/mL [19]: 21.5% | inhibition at 50 µg/mL [20]: 84.9% | inhibition at 100 µg/mL [21]: 97.2% | inhibition at 0.79 µg/mL [14]: 8.6%

CCOC(=O)c1cc(C(=O)c2ccccc2)n2ccc(-c3ccncc3)cc12
MIC90 [10]: > 100 µM | IC50 [12]: > 100 µg/mL | IC90 [12]: > 100 µg/mL | inhibition at 1.56 µg/mL [22]: 3% | inhibition at 6.5 µg/mL [23]: 0.2% | inhibition at 100 µg/mL [21]: -8.6% | inhibition at 3.13 µg/mL [15]: 3.9%

CCOC(=O)c1cc(C(=O)c2ccccc2)n2ccc(-c3ccn4c(C(=O)c5ccc(OC)cc5)cc(C(=O)OC)c4c3)cc12
MIC90 [10]: > 100 µM | IC50 [12]: > 100 µg/mL | IC90 [12]: > 100 µg/mL | inhibition at 1.56 µg/mL [22]: -2% | inhibition at 12.5 µg/mL [18]: 0.8% | inhibition at 50 µg/mL [20]: 5.3% | inhibition at 100 µg/mL [21]: -4.5%

CCOC(=O)c1cc(C(N)=O)n2ccc(-c3ccncc3)cc12
MIC90 [10]: > 100 µM | IC50 [12]: > 100 µg/mL | IC90 [12]: > 100 µg/mL | inhibition at 1.56 µg/mL [22]: 2.8% | inhibition at 12.5 µg/mL [18]: 4% | inhibition at 50 µg/mL [20]: 2% | inhibition at 100 µg/mL [21]: -17%
